Assay [1] can be described thus: Selectivity ratio of Ki for NET to IC50 for DAT. The gist of the method: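 NET/DAT selectivity: NET Ki (from [3H]nisoxetine binding) divided by DAT IC50 (from [3H]WIN35,428 binding). Both values are means of three or four triplicate experiments.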
In assay [2] the target is Sodium-dependent dopamine transporter (Homo sapiens, UniProt Q01959). Description: Displacement of [3H]WIN-35428 from DAT. A digest of the protocol:
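[3H]WIN35,428 displacement at DAT; IC50 reported because DAT has two binding sites. Compounds tested as HCl or tartrate salts. Mean ± standard error of three or four experiments, each run in triplicate.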
For orientation: Displacement assays read how much labelled ligand stays bound in the presence of the test substance.

Assay [3] addresses Sodium-dependent noradrenaline transporter (Homo sapiens, UniProt P23975). Description: Displacement of [3H]nisoxetine from NET.
For assay [4], the target named is Sodium-dependent serotonin transporter (Homo sapiens, UniProt P31645). Description: Displacement of [3H]paroxetine from 5-HTT. A digest of the protocol: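 Inhibition of [3H]paroxetine binding at 5-HTT, a single-site transporter, with Ki calculated from it. Compounds tested as HCl or tartrate salts. Mean ± standard error of three or four experiments, each run in triplicate.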

Assay [5] is described as follows: Selectivity ratio of Ki for NET to Ki for 5-HTT. The gist of the method:
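NET/5-HTT selectivity: NET Ki (from [3H]nisoxetine binding) divided by 5-HTT Ki (from [3H]paroxetine binding). Both values are means of three or four triplicate experiments.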

The results in this text go back to ChEMBL document CHEMBL1154083, “Synthesis and structure-activity relationship of 3beta-(4-alkylthio, -methylsulfinyl, and -methylsulfonylphenyl)tropane and 3beta-(4-alkylthiophenyl)nortropane derivatives for monoamine transporters” (Bioorg Med Chem, 2009).

Sequence of Sodium-dependent serotonin transporter (P31645 whole entry): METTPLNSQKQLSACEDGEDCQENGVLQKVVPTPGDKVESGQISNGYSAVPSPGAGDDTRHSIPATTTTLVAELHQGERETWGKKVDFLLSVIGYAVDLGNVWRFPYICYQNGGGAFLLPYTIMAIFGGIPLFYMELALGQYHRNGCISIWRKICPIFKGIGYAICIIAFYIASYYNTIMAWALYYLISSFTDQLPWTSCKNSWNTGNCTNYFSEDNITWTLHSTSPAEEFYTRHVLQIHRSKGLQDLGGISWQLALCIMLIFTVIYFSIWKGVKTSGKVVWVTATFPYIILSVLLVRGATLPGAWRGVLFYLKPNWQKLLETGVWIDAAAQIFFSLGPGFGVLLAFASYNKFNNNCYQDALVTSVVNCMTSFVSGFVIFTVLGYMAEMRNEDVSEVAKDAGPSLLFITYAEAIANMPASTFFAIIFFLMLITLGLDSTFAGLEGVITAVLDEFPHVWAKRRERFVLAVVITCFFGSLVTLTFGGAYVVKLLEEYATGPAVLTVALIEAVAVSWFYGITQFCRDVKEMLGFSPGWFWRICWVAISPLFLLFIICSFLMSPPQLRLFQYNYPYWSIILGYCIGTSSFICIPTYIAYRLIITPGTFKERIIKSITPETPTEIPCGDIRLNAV
Sequence of Sodium-dependent noradrenaline transporter (P23975 whole entry): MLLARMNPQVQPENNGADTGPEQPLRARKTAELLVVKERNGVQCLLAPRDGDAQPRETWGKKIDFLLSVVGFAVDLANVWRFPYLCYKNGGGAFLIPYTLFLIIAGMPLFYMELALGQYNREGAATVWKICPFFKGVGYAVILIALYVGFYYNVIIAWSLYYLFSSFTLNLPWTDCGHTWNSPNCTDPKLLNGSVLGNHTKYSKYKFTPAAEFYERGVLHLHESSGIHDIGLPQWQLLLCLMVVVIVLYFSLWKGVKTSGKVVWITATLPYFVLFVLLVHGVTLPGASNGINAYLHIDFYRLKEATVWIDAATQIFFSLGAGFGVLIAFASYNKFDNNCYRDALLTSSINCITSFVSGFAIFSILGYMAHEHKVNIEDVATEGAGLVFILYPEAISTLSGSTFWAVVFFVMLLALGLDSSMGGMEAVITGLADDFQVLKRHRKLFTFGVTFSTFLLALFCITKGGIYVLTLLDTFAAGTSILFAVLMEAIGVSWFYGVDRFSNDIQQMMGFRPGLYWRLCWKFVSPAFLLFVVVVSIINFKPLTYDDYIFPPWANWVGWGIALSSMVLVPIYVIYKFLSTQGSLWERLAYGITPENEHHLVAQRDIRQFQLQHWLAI
Sequence of Sodium-dependent dopamine transporter (Q01959 whole entry): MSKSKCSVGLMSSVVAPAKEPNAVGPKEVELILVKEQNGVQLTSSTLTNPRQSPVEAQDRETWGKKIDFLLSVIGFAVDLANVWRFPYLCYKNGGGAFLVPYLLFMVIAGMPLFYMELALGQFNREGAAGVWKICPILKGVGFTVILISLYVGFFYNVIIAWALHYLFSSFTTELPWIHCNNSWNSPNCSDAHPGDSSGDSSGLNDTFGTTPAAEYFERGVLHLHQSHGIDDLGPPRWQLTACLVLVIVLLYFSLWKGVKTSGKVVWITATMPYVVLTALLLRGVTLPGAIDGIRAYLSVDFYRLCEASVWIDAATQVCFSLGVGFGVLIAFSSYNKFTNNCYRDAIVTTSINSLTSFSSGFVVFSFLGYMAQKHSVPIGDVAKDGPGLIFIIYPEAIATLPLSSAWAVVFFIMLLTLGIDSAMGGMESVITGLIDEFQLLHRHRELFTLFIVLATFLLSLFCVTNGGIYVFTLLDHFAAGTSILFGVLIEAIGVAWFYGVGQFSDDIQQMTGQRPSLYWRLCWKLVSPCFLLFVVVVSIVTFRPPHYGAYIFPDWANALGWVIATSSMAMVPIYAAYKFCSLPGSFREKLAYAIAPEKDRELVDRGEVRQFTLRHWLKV

Broadly, the IC50 is the concentration at which inhibition is half-maximal. By Ki is commonly meant the equilibrium dissociation constant of an inhibitor or competing ligand from its target. The low end stands for tighter binding, the high end for weaker binding. Consider `COC(=O)[C@@H]1C2CCC(C[C@@H]1c1ccc(SC)cc1)N2` (stereo partly specified), for which the Ratio in assay [1] amounted to 0.8. This compound displayed an IC50 in assay [2] of 0.028 µM. Besides, the Ki in assay [3] was found to be 0.021 µM; in assay [4] it was 0.00019 µM. The Ratio Ki in assay [5] is 110.

As for `COC(=O)[C@H]1[C@@H](c2ccc(SC(C)C)cc2)C[C@@H]2CC[C@H]1N2C`, the Ratio in assay [1] came to 8. Moreover, the concentration for half-maximal inhibition (IC50) in assay [2] was determined as 0.016 µM. For the same compound, the Ki was determined as 0.129 µM in assay [3] and 0.023 µM in assay [4]. The Ratio Ki in assay [5] came to 7.

For the compound `COC(=O)[C@H]1[C@@H](c2ccc(OC)cc2)C[C@@H]2CC[C@H]1N2C`, the values for the Ki in assay [3] and in assay [4] were 1.11 µM and 0.0043 µM, respectively.

`CCSc1ccc([C@H]2CC3CCC([C@H]2C(=O)OC)N3CCCF)cc1` (stereo partly specified): the Ratio in assay [1] was found to be 2. This compound came in with an IC50 in assay [2] of 1.2 µM. In addition, the Ki in assay [3] is greater than 2 µM; in assay [4], 0.027 µM. For the same compound, the Ratio Ki in assay [5] was greater than 74.

As to `C=CCN1C2CCC1[C@@H](C(=O)OC)[C@@H](c1ccc(SCC)cc1)C2` (stereo partly specified), the Ratio in assay [1] was greater than 2. In assay [2], this compound registered a half-maximal inhibitory concentration (IC50) of 1.1 µM. Besides, the Ki in assay [3] is greater than 2 µM; in assay [4], 0.047 µM. Besides, the Ratio Ki in assay [5] is greater than 43.

As to `COC(=O)[C@H]1[C@@H](c2ccc([S+](C)[O-])cc2)C[C@@H]2CC[C@H]1N2C` (stereo partly specified), the Ratio in assay [1] is 6. In assay [2], this compound showed an IC50 of 0.091 µM. The Ki in assay [3] is 0.515 µM; in assay [4], 0.0043 µM. The Ratio Ki in assay [5] is 120.

As to `COC(=O)[C@H]1[C@@H](c2ccc([S+](C)[O-])c(Br)c2)C[C@@H]2CC[C@H]1N2C` (stereo partly specified), the Ratio in assay [1] is 9. The IC50 in assay [2] was determined as 0.076 µM. Besides, the Ki worked out at 0.69 µM in assay [3] and 0.0032 µM in assay [4]. The Ratio Ki in assay [5] worked out at 216.

In the case of `COC(=O)[C@H]1[C@@H](c2ccc(SC(F)(F)F)cc2)C[C@@H]2CC[C@H]1N2C`, the Ratio in assay [1] is 10. In assay [2], the IC50 stood at 0.2 µM. For the same compound, the Ki in assay [3] was found to be 1.9 µM; in assay [4], 0.008 µM. Further, the Ratio Ki in assay [5] was 238.

In the case of `COC(=O)[C@H]1[C@@H](c2ccc(SC)c(Br)c2)C[C@@H]2CC[C@H]1N2C`, in assay [1], the Ratio stood at 12. The same compound displayed an IC50 in assay [2] of 0.0101 µM. Further, the values for the Ki in assay [3] and in assay [4] were 0.121 µM and 0.0006 µM, respectively. Further, the Ratio Ki in assay [5] turned out to be 202.

As for `CCSc1ccc([C@H]2CC3CCC(N3)[C@H]2C(=O)OC)cc1` (stereo partly specified), the Ratio in assay [1] was 0.7. Moreover, in assay [2], the IC50 came to 0.177 µM. Also, the Ki in assay [3] was 0.118 µM; in assay [4] it was 0.00126 µM. In addition, in assay [5], the Ratio Ki came to 94.

For the compound `CCSc1ccc([C@H]2C[C@@H]3CC[C@H]([C@H]2C(=O)OC)N3C)cc1`, in assay [1], the Ratio was determined as 5. For the same compound, the IC50 in assay [2] turned out to be 0.232 µM. The Ki in assay [3] was 1.17 µM; in assay [4], 0.0045 µM. Also, in assay [5], the Ratio Ki came to 260.

For the compound `C=CCN1C2CCC1[C@@H](C(=O)OC)[C@@H](c1ccc(SC)cc1)C2` (stereo partly specified), the Ratio in assay [1] was 28. In assay [2], this compound gave an IC50 of 0.071 µM. Further, the Ki in assay [3] was determined as 2 µM; in assay [4], 0.0055 µM. Besides, the Ratio Ki in assay [5] turned out to be 364.

Consider `CCCN1C2CCC1[C@@H](C(=O)OC)[C@@H](c1ccc(SC)cc1)C2` (stereo partly specified), for which the Ratio in assay [1] was determined as 16. This compound also had an IC50 in assay [2] of 0.074 µM. Besides, the Ki turned out to be 1.2 µM in assay [3] and 0.0057 µM in assay [4]. Further, the Ratio Ki in assay [5] turned out to be 211.

`COC(=O)[C@H]1[C@@H](c2ccc(SC)cc2)C[C@@H]2CC[C@H]1N2C`: in assay [1], the Ratio was determined as 24. In assay [2], this compound had an IC50 of 0.009 µM. In addition, the Ki in assay [3] was determined as 0.22 µM; in assay [4], 0.0007 µM. Moreover, the Ratio Ki in assay [5] came to 314.

Take `COC(=O)[C@@H]1C2CCC(C[C@@H]1c1ccc(SC)cc1)N2CCCF` (stereo partly specified): the Ratio in assay [1] turned out to be 9. The IC50 in assay [2] amounted to 0.112 µM. Moreover, the Ki in assay [3] turned out to be 0.96 µM; in assay [4] it was 0.003 µM. Besides, the Ratio Ki in assay [5] was 320.

Consider `CCCN1C2CCC1[C@@H](C(=O)OC)[C@@H](c1ccc(SCC)cc1)C2` (stereo partly specified), for which, in assay [1], the Ratio was greater than 2. Moreover, the IC50 in assay [2] stood at 0.9 µM. Besides, the inhibition constant (Ki) in assay [3] was greater than 2 µM; in assay [4] it was 0.049 µM. In addition, the Ratio Ki in assay [5] was greater than 41.

For the compound `COC(=O)[C@H]1[C@@H](c2ccc(S(C)(=O)=O)cc2)C[C@@H]2CC[C@H]1N2C`, the IC50 in assay [2] is greater than 10 µM. Moreover, the Ki in assay [3] was greater than 10 µM; in assay [4], 0.208 µM. Besides, the Ratio Ki in assay [5] is greater than 48.
